Results as given in ChEMBL document CHEMBL1687922, “Dipeptidyl peptidase IV dependent water-soluble prodrugs of highly lipophilic bicyclic nucleoside analogues” (J Med Chem, 2011).
Converted amounts (≈) assume the structure as drawn.

Tests used:
[1] = Aqueous solubility of the compound at 25 DegC after 4 hrs; format: physicochemical; settings: water
[2] = Stability of the compound assessed as conversion of prodrug to 3-[(2R,4S, 5R)-4-hydroxy-5-(hydroxymethyl)oxolan-2-yl]-6-(4-pentylphenyl)furo[2, 3-d]pyrimidin-2-one in presence of Dipeptidyl-peptidase 4 and 20 % human serum; format: physicochemical
Method in brief: (§1)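 Prodrug at 50 μM in PBS (0.1% DMSO) at 37 °C; reaction started with purified CD26 (1.5 mU) or 20% human or bovine serum in PBS. Aliquots taken at time points were quenched in cold methanol on ice, centrifuged, and the supernatant analysed by reverse-phase RP-8 HPLC (NaH2PO4/heptanesulfonic acid pH 3.2 versus acetonitrile gradient) for prodrug, intermediates and parent.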

[3] = tested on: Mus musculus; assay: Bioavailability in mouse assessed as fold increase in 3-[(2R,4S, 5R)-4-hydroxy-5-(hydroxymethyl)oxolan-2-yl]-6-(4-pentylphenyl)furo[2, 3-d]pyrimidin-2-one level within 0 to 180 mins administered by oral gavage; format: ADME, organism-based; settings: in vivo
Method in brief: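 Female mice received equimolar single oral gavage doses (parent […]) in 0.5% carboxymethylcellulose. Three mice per time point were sacrificed at 15, 30, 45, 60, 90, 120 and 180 min. Plasma was analysed for parent compound by HPLC with fluorescence detection, using relative peak areas. Fold increase in parent plasma levels over 0-180 min was calculated relative to the parent compound.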

[4] = tested on: Human alphaherpesvirus 3; assay: Antiviral activity against Varicella zoster virus OKA infected in HEL cells assessed as reduction in virus induced cytopathicity; format: functional, organism-based; settings: Human alphaherpesvirus 3, OKA
Method in brief: (§2)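 Confluent HEL fibroblast monolayers were infected with 20 PFU of VZV (Oka or YS strain). After 1-2 h adsorption, residual virus was removed and varying compound concentrations were added. Plaque formation was scored when untreated infected controls reached completion.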

[5] = Chemical stability of the compound in PBS buffer at pH 7.4 assessed as compound remaining after 24 hrs by HPLC; format: physicochemical; settings: read-out: Stability
Method in brief: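 Prodrug was held in PBS pH 7.4 at room temperature for 24 h. Percent intact prodrug was determined by HPLC.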

[6] = Cytotoxicity against HEL cells assessed as inhibition of cell proliferation; format: cell-based; settings: human
[7] = Cytotoxicity against HEL cells assessed as alteration of cell morphology; format: cell-based; settings: human
Method in brief: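 Uninfected HEL fibroblasts were exposed to the test compounds. MCC is the minimal concentration giving microscopically detectable alteration of cell morphology.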

[8] = tested on: Human alphaherpesvirus 3; assay: Antiviral activity against Varicella zoster virus YS infected in HEL cells assessed as reduction in virus induced cytopathicity; format: functional, organism-based; settings: Human alphaherpesvirus 3, YS; method in brief: as §2
[9] = Stability of the compound assessed as conversion of prodrug to 3-[(2R,4S, 5R)-4-hydroxy-5-(hydroxymethyl)oxolan-2-yl]-6-(4-pentylphenyl)furo[2, 3-d]pyrimidin-2-one in presence of Dipeptidyl-peptidase 4 and 20 % bovine serum; format: physicochemical; settings: cattle; method in brief: as §1
[10] = Aqueous solubility of the compound at 25 DegC after 24 hrs; format: physicochemical; settings: water
Method in brief: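 Thermodynamic water solubility was measured at 25 °C after 24 h, typically as the mean of two measurements (variation <20%).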

[11] = Stability of the compound assessed as conversion of prodrug to 3-[(2R,4S, 5R)-4-hydroxy-5-(hydroxymethyl)oxolan-2-yl]-6-(4-pentylphenyl)furo[2, 3-d]pyrimidin-2-one in presence of Dipeptidyl-peptidase 4; format: physicochemical; method in brief: as §1
[12] = tested on: Caco-2; assay: Stability in human CaCo-2 cells assessed as appearance of 3-[(2R,4S, 5R)-4-hydroxy-5-(hydroxymethyl)oxolan-2-yl]-6-(4-pentylphenyl)furo[2, 3-d]pyrimidin-2-one at the apical side of the cell; format: ADME, cell-based; settings: in the assay text read “basolateral side” for “apical side”
Method in brief: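 CaCo-2 cells were seeded at 1.5 × 10⁵ cells/well in upper cups of dual-chamber 24-well trays in DMEM with 10% FBS and grown to confluence (~3 days). Upper medium was replaced with DMEM containing compound at 100 μM; bottom medium was replaced with PBS. Upper and bottom cups were sampled at 0-7 and 24 h into cold methanol and analysed by HPLC.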

[13] = Stability of the compound assessed as conversion of prodrug to 3-[(2R,4S, 5R)-4-hydroxy-5-(hydroxymethyl)oxolan-2-yl]-6-(4-pentylphenyl)furo[2, 3-d]pyrimidin-2-one in presence of Dipeptidyl-peptidase 4, 20 % bovine serum and 2.5 uM DPPIV inhibitor vildagliptin; format: physicochemical; settings: cattle
Method in brief: (§3)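 Prodrug conversion by purified DPPIV/CD26 or by human, bovine or murine serum (20% in PBS) was run with varying concentrations of vildagliptin. Prodrug, intermediate and parent were quantified by HPLC.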

[14] = Stability of the compound assessed as conversion of prodrug to 3-[(2R,4S, 5R)-4-hydroxy-5-(hydroxymethyl)oxolan-2-yl]-6-(4-pentylphenyl)furo[2, 3-d]pyrimidin-2-one in presence of Dipeptidyl-peptidase 4, 20 % murine serum and 2.5 uM DPPIV inhibitor vildagliptin; format: physicochemical; settings: mouse; method in brief: as §3
[15] = Stability of the compound assessed as conversion of prodrug to 3-[(2R,4S, 5R)-4-hydroxy-5-(hydroxymethyl)oxolan-2-yl]-6-(4-pentylphenyl)furo[2, 3-d]pyrimidin-2-one in presence of Dipeptidyl-peptidase 4 and 2.5 uM DPPIV inhibitor vildagliptin; format: physicochemical; method in brief: as §3
[16] = Stability of the compound assessed as conversion of prodrug to 3-[(2R,4S, 5R)-4-hydroxy-5-(hydroxymethyl)oxolan-2-yl]-6-(4-pentylphenyl)furo[2, 3-d]pyrimidin-2-one in presence of Dipeptidyl-peptidase 4, 20 % human serum and 2.5 uM DPPIV inhibitor vildagliptin; format: physicochemical; method in brief: as §3

| solubility at 4 h [1] | Activity [2] | fold change (FC) [3] | EC50 [4] | remaining at 24 h [5] | EC50 [8] | Activity [9] | solubility at 24 h [10] | Activity [11] | Activity [12] | Activity [13] | Activity [14] | Activity [15] | Activity [16] | Compound | CC50 [6] | MCC [7] |
| --- | --- | --- | --- | --- | --- | --- | --- | --- | --- | --- | --- | --- | --- | --- | --- | --- |
| 14 mg/mL (≈ 19.8 mM) | Active | 11 | 9 nM | 69% | 6 nM | Active | – | – | – | – | – | – | – | CCCCCc1ccc(-c2cc3cn([C@H]4C[C@H](O)[C@@H](COC(=O)[C@H](CC(C)C)NC(=O)[C@@H]5CCCN5C(=O)[C@@H](N)C(C)C)O4)c(=O)nc3o2)cc1 | 31000 nM | > 0.5 µM |
| – | – | 12 | 127 nM | > 95% | 260 nM | – | 77 mg/mL (≈ 77.8 mM) | – | – | – | – | – | – | CCCCCc1ccc(-c2cc3cn([C@H]4C[C@H](OC(=O)[C@@H](NC(=O)[C@@H]5CCCN5C(=O)[C@@H](N)C(C)C)C(C)C)[C@@H](COC(=O)[C@@H](NC(=O)[C@@H]5CCCN5C(=O)[C@@H](N)C(C)C)C(C)C)O4)c(=O)nc3o2)cc1 | 50000 nM | > 5 µM |
| 6.1 mg/mL (≈ 9.16 mM) | Active | – | 6 nM | 74% | 3 nM | Active | – | – | – | – | – | – | – | CCCCCc1ccc(-c2cc3cn([C@H]4C[C@H](O)[C@@H](COC(=O)[C@H](C)NC(=O)[C@@H]5CCCN5C(=O)[C@@H](N)C(C)C)O4)c(=O)nc3o2)cc1 | 44000 nM | > 0.5 µM |
| – | – | 15 | 18 nM | > 95% | 22 nM | – | 55 mg/mL (≈ 76.1 mM) | Active | – | – | – | – | – | CCCCCc1ccc(-c2cc3cn([C@H]4C[C@H](O)[C@@H](COC(=O)[C@@H](NC(=O)[C@@H]5CCCN5C(=O)[C@@H](N)CCCCN)C(C)C)O4)c(=O)nc3o2)cc1 | 29000 nM | > 5 µM |
| 1.1 mg/mL (≈ 1.48 mM) | Active | – | 13 nM | 52% | 10 nM | Active | – | – | – | – | – | – | – | CCCCCc1ccc(-c2cc3cn([C@H]4C[C@H](O)[C@@H](COC(=O)[C@H](Cc5ccccc5)NC(=O)[C@@H]5CCCN5C(=O)[C@@H](N)C(C)C)O4)c(=O)nc3o2)cc1 | 40000 nM | > 0.5 µM |
| – | – | – | 42 nM | > 95% | 85 nM | – | 39 mg/mL (≈ 55 mM) | Active | – | – | – | – | – | CCCCCc1ccc(-c2cc3cn([C@H]4C[C@H](O)[C@@H](COC(=O)[C@@H](NC(=O)[C@@H]5CCCN5C(=O)[C@@H](N)CC(N)=O)C(C)C)O4)c(=O)nc3o2)cc1 | 56000 nM | > 5 µM |
| – | – | – | – | – | – | – | 0.018 mg/mL (≈ 0.0452 mM) | – | – | – | – | – | – | CCCCCc1ccc(-c2cc3cn([C@H]4C[C@H](O)[C@@H](CO)O4)c(=O)nc3o2)cc1 [CF1743] | – | > 20 µM |
| – | – | 13 | 89 nM | > 95% | 154 nM | – | 1.2 mg/mL (≈ 1.73 mM) | – | Active | Not Active | Not Active | Not Active | Not Active | CCCCCc1ccc(-c2cc3cn([C@H]4C[C@H](O)[C@@H](COC(=O)[C@@H](NC(=O)[C@@H]5CCCN5C(=O)[C@@H](N)C(C)C)C(C)C)O4)c(=O)nc3o2)cc1 | > 100000 nM | > 2 µM |
| – | Not Active | – | 32 nM | > 95% | 73 nM | Not Active | 15 mg/mL (≈ 21.1 mM) | Active | – | – | – | – | – | CCCCCc1ccc(-c2cc3cn([C@H]4C[C@H](O)[C@@H](COC(=O)[C@@H](NC(=O)[C@@H]5CCCN5C(=O)[C@@H](N)CC(=O)O)C(C)C)O4)c(=O)nc3o2)cc1 | 52000 nM | > 5 µM |
| – | – | 7 | 18 nM | > 95% | 16 nM | – | 5.2 mg/mL (≈ 7.49 mM) | – | – | – | – | – | – | CCCCCc1ccc(-c2cc3cn([C@H]4C[C@H](OC(=O)[C@@H](NC(=O)[C@@H]5CCCN5C(=O)[C@@H](N)C(C)C)C(C)C)[C@@H](CO)O4)c(=O)nc3o2)cc1 | 17000 nM | 60 µM |
